Laboratory results from the M2OR odorant receptor database.

Assays:
Conditions in all cases: stereoisomer not certain
[1] = biological target: T1, OR10G2 (Homo sapiens) (UniProt Q8NGC3)
T1 sequence (whole entry): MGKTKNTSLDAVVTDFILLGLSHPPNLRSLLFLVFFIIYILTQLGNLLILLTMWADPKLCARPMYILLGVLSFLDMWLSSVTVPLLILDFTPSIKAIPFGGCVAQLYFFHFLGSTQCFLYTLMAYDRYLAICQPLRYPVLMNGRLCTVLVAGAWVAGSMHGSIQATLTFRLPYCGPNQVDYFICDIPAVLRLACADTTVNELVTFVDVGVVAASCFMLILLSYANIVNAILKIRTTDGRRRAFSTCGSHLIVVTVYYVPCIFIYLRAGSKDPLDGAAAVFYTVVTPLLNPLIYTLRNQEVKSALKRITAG
How it was run: (§1)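 Each receptor–molecule pair is labelled responsive or non-responsive (inactive) according to whether the original authors judged the measured signal statistically different from baseline. The data were taken from the main text and supplementary material of published papers and checked for typos and inconsistencies. Assay methods differed by source, with transient luciferase assays in mammalian cell lines being common.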

[2] = biological target: T2, OR10G3 (Homo sapiens) (UniProt Q8NGC4)
T2 sequence (whole entry): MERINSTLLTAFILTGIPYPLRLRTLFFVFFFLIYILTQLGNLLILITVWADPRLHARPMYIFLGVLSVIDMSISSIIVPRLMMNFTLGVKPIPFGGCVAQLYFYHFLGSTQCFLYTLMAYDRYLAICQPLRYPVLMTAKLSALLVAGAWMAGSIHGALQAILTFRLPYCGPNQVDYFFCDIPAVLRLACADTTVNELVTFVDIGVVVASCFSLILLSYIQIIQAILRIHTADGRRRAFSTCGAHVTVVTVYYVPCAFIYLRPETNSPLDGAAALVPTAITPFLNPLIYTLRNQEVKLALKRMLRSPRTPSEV
How it was run: as §1

[3] = biological target: T3, OR10G4 (Homo sapiens) (UniProt Q8NGN3)
T3 sequence (whole entry): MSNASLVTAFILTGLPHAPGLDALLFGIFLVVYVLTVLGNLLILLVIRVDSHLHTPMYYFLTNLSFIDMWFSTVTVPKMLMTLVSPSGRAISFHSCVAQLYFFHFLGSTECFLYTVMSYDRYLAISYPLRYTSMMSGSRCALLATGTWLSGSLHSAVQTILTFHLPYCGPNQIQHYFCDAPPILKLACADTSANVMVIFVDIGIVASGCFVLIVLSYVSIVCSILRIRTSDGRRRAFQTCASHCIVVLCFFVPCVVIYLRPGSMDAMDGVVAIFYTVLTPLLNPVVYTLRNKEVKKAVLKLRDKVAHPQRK
How it was run: as §1

[4] = biological target: T4, OR10G6 (Homo sapiens) (UniProt Q8NH81)
T4 sequence (whole entry): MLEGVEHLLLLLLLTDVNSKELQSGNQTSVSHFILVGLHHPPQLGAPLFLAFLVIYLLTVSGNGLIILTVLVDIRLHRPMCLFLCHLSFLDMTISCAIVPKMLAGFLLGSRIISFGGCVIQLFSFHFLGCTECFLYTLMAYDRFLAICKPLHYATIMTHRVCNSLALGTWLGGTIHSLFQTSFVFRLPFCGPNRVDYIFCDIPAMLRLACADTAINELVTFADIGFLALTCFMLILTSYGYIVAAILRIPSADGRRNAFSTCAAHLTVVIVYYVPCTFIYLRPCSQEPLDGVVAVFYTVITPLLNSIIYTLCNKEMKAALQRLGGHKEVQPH
How it was run: as §1

[5] = biological target: T5, OR10G7 (Homo sapiens) (UniProt Q8NGN6)
T5 sequence (whole entry): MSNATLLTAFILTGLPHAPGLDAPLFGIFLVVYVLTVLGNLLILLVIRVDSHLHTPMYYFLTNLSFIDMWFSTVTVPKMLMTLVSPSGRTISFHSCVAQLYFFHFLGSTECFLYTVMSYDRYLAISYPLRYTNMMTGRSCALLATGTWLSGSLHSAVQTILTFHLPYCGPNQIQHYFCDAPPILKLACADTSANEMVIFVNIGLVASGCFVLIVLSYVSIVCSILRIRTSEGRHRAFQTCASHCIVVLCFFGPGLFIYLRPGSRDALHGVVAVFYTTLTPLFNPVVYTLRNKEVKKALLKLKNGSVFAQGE
How it was run: as §1

[6] = biological target: T6, OR10G8 (Homo sapiens) (UniProt Q8NGN5)
T6 sequence (whole entry): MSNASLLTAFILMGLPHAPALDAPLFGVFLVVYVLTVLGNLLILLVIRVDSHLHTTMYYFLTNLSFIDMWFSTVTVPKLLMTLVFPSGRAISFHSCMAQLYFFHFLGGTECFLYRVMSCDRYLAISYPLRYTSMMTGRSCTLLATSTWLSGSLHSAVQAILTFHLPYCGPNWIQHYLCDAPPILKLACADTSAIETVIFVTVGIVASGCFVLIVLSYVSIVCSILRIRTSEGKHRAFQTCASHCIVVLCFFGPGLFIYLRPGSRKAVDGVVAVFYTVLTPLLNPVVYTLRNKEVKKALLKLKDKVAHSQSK
How it was run: as §1

[7] = biological target: T7, OR10G9 (Homo sapiens) (UniProt Q8NGN4)
T7 sequence (whole entry): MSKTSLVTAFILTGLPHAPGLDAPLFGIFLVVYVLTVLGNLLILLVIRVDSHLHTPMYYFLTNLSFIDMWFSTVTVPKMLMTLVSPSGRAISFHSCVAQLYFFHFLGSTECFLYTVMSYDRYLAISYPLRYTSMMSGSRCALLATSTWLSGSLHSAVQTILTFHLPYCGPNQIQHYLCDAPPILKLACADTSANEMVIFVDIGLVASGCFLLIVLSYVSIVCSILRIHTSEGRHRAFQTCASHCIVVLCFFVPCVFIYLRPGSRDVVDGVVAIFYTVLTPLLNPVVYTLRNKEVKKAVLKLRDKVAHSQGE
How it was run: as §1

[8] = biological target: T8, OR10H1 (Homo sapiens) (UniProt Q9Y4A9)
T8 sequence (whole entry): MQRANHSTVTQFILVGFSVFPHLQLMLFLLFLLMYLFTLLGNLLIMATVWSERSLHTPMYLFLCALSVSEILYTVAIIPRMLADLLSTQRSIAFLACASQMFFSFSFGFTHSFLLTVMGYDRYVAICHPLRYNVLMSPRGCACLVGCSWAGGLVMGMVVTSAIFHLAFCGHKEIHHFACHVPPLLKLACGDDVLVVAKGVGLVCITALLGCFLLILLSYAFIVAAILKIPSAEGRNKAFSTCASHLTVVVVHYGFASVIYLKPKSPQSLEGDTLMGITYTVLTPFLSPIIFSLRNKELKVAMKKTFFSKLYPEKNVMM
How it was run: as §1

[9] = biological target: T9, OR10H2 (Homo sapiens) (UniProt O60403)
T9 sequence (whole entry): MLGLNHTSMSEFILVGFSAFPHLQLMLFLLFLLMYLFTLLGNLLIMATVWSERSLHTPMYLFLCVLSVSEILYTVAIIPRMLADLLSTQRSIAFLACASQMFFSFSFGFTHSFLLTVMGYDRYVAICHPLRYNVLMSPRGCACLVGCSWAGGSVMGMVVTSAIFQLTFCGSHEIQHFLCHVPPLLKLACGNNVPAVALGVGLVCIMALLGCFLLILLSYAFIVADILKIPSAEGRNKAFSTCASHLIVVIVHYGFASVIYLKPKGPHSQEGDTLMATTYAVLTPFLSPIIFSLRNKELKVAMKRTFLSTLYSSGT
How it was run: as §1

[10] = biological target: T10, OR10H3 (Homo sapiens) (UniProt O60404)
T10 sequence (whole entry): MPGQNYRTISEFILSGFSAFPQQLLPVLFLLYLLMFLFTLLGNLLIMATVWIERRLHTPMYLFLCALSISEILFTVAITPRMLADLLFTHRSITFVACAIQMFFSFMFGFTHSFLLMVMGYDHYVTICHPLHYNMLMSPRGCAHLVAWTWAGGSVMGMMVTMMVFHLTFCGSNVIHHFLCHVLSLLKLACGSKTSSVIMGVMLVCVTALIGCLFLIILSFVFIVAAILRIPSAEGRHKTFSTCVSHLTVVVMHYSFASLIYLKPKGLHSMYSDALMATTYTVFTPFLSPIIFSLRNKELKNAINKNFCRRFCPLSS
How it was run: as §1

[11] = biological target: T11, OR10H4 (Homo sapiens) (UniProt Q8NGA5)
T11 sequence (whole entry): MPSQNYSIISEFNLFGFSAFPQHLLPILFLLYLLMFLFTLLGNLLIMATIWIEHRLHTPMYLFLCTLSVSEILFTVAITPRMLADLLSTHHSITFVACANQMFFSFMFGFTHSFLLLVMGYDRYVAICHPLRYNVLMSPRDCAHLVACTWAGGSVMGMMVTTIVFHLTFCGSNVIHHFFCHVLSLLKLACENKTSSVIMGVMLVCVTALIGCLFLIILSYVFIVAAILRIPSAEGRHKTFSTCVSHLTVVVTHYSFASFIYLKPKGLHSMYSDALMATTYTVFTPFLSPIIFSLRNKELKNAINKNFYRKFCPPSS
How it was run: as §1

[12] = biological target: T12, OR10H5 (Homo sapiens) (UniProt Q8NGA6)
T12 sequence (whole entry): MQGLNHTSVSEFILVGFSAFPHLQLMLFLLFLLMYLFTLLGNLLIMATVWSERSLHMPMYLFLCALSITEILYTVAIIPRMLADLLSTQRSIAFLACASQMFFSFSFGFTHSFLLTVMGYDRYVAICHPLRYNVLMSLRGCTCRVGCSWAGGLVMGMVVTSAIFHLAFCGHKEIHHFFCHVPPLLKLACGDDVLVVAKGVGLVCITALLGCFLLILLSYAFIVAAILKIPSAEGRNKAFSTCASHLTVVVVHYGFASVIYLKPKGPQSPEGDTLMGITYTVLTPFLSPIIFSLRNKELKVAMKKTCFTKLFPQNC
How it was run: as §1

[13] = biological target: T13, OR10J1 (Homo sapiens) (UniProt P30954)
T13 sequence (whole entry): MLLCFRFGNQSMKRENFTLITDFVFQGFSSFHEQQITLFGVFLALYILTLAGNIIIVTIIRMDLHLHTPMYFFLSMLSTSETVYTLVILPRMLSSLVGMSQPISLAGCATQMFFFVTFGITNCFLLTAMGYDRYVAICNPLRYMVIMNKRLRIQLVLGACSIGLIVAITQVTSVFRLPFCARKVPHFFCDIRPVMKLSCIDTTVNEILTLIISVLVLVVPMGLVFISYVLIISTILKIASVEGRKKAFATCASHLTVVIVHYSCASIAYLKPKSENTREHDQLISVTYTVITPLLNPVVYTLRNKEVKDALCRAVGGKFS
How it was run: as §1

[14] = biological target: T14, OR10J3 (Homo sapiens) (UniProt Q5JRS4)
T14 sequence (whole entry): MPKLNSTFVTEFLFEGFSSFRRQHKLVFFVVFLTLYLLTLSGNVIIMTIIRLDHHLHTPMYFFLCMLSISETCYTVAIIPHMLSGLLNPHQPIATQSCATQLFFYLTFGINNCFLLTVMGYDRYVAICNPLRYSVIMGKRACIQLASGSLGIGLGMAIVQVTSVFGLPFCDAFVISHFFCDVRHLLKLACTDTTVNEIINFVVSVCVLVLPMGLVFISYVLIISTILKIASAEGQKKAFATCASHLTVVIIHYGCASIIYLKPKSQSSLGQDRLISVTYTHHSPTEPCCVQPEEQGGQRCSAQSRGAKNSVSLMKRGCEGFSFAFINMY
How it was run: as §1

[15] = biological target: T15, OR10J5 (Homo sapiens) (UniProt Q8NHC4)
T15 sequence (whole entry): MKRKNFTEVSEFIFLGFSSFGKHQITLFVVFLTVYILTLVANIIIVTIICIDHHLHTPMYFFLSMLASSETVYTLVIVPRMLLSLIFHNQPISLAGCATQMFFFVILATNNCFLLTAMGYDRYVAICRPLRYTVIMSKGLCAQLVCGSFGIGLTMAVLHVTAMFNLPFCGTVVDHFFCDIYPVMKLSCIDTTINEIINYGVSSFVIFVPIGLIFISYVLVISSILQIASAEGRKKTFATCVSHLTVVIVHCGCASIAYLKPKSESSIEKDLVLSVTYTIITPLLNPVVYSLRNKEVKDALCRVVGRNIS
How it was run: as §1

[16] = biological target: T16, OR10K1 (Homo sapiens) (UniProt Q8NGX5)
T16 sequence (whole entry): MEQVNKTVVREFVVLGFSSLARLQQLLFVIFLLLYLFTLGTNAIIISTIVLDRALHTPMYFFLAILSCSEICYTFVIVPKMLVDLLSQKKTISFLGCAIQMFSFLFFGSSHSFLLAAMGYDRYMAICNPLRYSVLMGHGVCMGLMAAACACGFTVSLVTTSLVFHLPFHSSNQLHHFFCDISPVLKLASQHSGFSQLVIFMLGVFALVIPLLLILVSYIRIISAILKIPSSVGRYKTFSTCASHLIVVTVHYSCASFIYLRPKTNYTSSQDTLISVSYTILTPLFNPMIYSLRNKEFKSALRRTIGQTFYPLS
How it was run: as §1

[17] = biological target: T17, OR10P1 (Homo sapiens) (UniProt Q8NGE3)
T17 sequence (whole entry): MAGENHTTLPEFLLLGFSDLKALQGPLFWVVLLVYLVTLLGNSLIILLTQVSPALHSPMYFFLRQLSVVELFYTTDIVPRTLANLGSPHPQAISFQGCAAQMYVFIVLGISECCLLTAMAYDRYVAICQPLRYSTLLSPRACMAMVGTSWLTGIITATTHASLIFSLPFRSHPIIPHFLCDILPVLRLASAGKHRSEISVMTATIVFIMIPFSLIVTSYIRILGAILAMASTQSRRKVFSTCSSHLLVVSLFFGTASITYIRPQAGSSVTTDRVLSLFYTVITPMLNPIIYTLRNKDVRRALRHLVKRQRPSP
How it was run: as §1

[18] = biological target: T18, OR10Q1 (Homo sapiens) (UniProt Q8NGQ4)
T18 sequence (whole entry): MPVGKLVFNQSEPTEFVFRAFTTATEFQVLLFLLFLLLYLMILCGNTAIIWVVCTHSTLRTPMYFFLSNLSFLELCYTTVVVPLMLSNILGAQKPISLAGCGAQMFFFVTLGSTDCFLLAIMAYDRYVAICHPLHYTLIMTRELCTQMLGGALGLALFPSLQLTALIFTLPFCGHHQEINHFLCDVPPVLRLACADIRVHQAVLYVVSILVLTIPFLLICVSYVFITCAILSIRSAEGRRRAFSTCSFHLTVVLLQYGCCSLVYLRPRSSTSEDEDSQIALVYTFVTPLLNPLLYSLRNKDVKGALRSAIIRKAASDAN
How it was run: as §1

Measured: odorant receptor agonist call;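 note: active if original authors judged signal statistically different from baseline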

Cc1cnc(C)c(C)n1
inactive: all assays above
